Reference: ChEMBL document CHEMBL4689842, “EUbOPEN Chemogenomics Library wave 1” (2021)

Key:
Type in all cases: toxicity, cell-based
[1] = tested on: U2OS; assay: Incucyte cell viability with U2OS; conditions: human, 10 µM, compound concentration 10 uM; also: filed as whole numbers so only -1 and 0 and 1 occur
[2] = tested on: U2OS; assay: Multiplex assay against U2OS; conditions: human
How it was run: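 Phenotypes for tubulin, mitochondrial mass and membrane permeability are expressed as per cents of healthy-nucleus cells. Cells were stained live at seeding with Hoechst33342, BioTracker Green Microtubule Cytoskeleton Dye, MitoTracker Red and Annexin V Alexa Fluor 680, then imaged after compound addition on a CQ1 microscope at 37°C and 5% CO2. Machine-learning gating in CellPathfinder separated Hoechst high-intensity objects from normal cells, divided normal cells by nuclear state (healthy, pyknosed, fragmented) and divided pyknosed cells into mitotic or apoptotic.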

[3] = tested on: HEK-293T; assay: Incucyte cell viability with HEK293T; conditions: human, 10 µM, compound concentration 10 uM; also: filed as whole numbers so only -1 and 0 and 1 occur
[4] = 6 h, replicate number 1, timepoint 6 hours
[5] = 12 h, replicate number 1, timepoint 12 hours
[6] = 18 h, replicate number 1, timepoint 18 hours
[7] = 24 h, replicate number 1, timepoint 24 hours
[8] = 12 h, 1 µM, compound concentration 1 uM, replicate 1
[9] = 12 h, 1 µM, compound concentration 1 uM, replicate 2
[10] = 12 h, 10 µM, compound concentration 10 uM, replicate 1
[11] = 12 h, 10 µM, compound concentration 10 uM, replicate 2
[12] = 24 h, 1 µM, compound concentration 1 uM, replicate 1
[13] = 24 h, 1 µM, compound concentration 1 uM, replicate 2
[14] = 24 h, 10 µM, compound concentration 10 uM, replicate 1
[15] = 24 h, 10 µM, compound concentration 10 uM, replicate 2
[16] = 48 h, 1 µM, compound concentration 1 uM, replicate 1
[17] = 48 h, 1 µM, compound concentration 1 uM, replicate 2
[18] = 48 h, 10 µM, compound concentration 10 uM, replicate 1
[19] = 48 h, 10 µM, compound concentration 10 uM, replicate 2

In the case of `Cc1nc(Cc2cccc(C(F)(F)F)c2)sc1-c1ccc(C(N)=O)nc1` [TP-024n], the “Growth Rate” value [1, 4] is reported as 0, the “Growth Rate” value [1, 5] is reported as 0 and the “Growth Rate” value [1, 6] is reported as 0. For the same compound, the “Growth Rate” value [1, 7] was 0, the “Population Apoptotic (%)” value [2, 8] was 58% and the “Population Fragmented Nuclei (%)” value [2, 8] was 8%. The “Population Healthy Nuclei (%)” value [2, 8] was 85%, the “Population Hoechst High Intensity Objects (%)” value [2, 8] was 5% and the “Population Membrane Permeable-Phenotype (%)” value [2, 8] was 5%. For the same compound, the “Population Mitochondria Different-Phenotype (%)” value [2, 8] was 10%, the “Population Mitotic Cells (%)” value [2, 8] was 41% and the “Population Normal (%)” value [2, 8] was 94%. For the same compound, the “Population Pyknosed Nuclei (%)” value [2, 8] was 6%, the “Population Tubulin-Different-Phenotype (%)” value [2, 8] was 9% and the “Total Cell Count” value [2, 8] was 159. The “Population Apoptotic (%)” value [2, 9] was 50%, the “Population Fragmented Nuclei (%)” value [2, 9] was 0% and the “Population Healthy Nuclei (%)” value [2, 9] was 94%. The “Population Hoechst High Intensity Objects (%)” value [2, 9] was 11%, the “Population Membrane Permeable-Phenotype (%)” value [2, 9] was 2% and the “Population Mitochondria Different-Phenotype (%)” value [2, 9] was 18%. The “Population Mitotic Cells (%)” value [2, 9] was 50%, the “Population Normal (%)” value [2, 9] was 88% and the “Population Pyknosed Nuclei (%)” value [2, 9] was 5%. For the same compound, the “Population Tubulin-Different-Phenotype (%)” value [2, 9] was 16%, the “Total Cell Count” value [2, 9] was 130 and the “Population Apoptotic (%)” value [2, 10] was 45%. The “Population Healthy Nuclei (%)” value [2, 10] was 68%, the “Population Hoechst High Intensity Objects (%)” value [2, 10] was 6% and the “Population Membrane Permeable-Phenotype (%)” value [2, 10] was 3%. For the same compound, the “Population Mitochondria Different-Phenotype (%)” value [2, 10] was 27%, the “Population Mitotic Cells (%)” value [2, 10] was 54% and the “Population Normal (%)” value [2, 10] was 93%. For the same compound, the “Population Pyknosed Nuclei (%)” value [2, 10] was 13%, the “Population Tubulin-Different-Phenotype (%)” value [2, 10] was 22% and the “Total Cell Count” value [2, 10] was 186. The “Population Apoptotic (%)” value [2, 11] was 66%, the “Population Fragmented Nuclei (%)” value [2, 11] was 17% and the “Population Healthy Nuclei (%)” value [2, 11] was 67%. The “Population Hoechst High Intensity Objects (%)” value [2, 11] was 4%, the “Population Membrane Permeable-Phenotype (%)” value [2, 11] was 9% and the “Population Mitochondria Different-Phenotype (%)” value [2, 11] was 21%. For the same compound, the “Population Mitotic Cells (%)” value [2, 11] was 33%, the “Population Normal (%)” value [2, 11] was 95% and the “Population Pyknosed Nuclei (%)” value [2, 11] was 14%. The “Population Tubulin-Different-Phenotype (%)” value [2, 11] was 11%, the “Total Cell Count” value [2, 11] was 44 and the “Population Apoptotic (%)” value [2, 12] was 46%. For the same compound, the “Population Fragmented Nuclei (%)” value [2, 12] was 6%, the “Population Healthy Nuclei (%)” value [2, 12] was 86% and the “Population Hoechst High Intensity Objects (%)” value [2, 12] was 4%. The “Population Membrane Permeable-Phenotype (%)” value [2, 12] was 3%, the “Population Mitochondria Different-Phenotype (%)” value [2, 12] was 8% and the “Population Mitotic Cells (%)” value [2, 12] was 53%. For the same compound, the “Population Normal (%)” value [2, 12] was 95%, the “Population Pyknosed Nuclei (%)” value [2, 12] was 6% and the “Population Tubulin-Different-Phenotype (%)” value [2, 12] was 8%. For the same compound, the “Total Cell Count” value [2, 12] was 164, the “Population Apoptotic (%)” value [2, 13] was 50% and the “Population Fragmented Nuclei (%)” value [2, 13] was 5%. The “Population Healthy Nuclei (%)” value [2, 13] was 91%, the “Population Hoechst High Intensity Objects (%)” value [2, 13] was 5% and the “Population Membrane Permeable-Phenotype (%)” value [2, 13] was 1%. For the same compound, the “Population Mitochondria Different-Phenotype (%)” value [2, 13] was 7%, the “Population Mitotic Cells (%)” value [2, 13] was 50% and the “Population Pyknosed Nuclei (%)” value [2, 13] was 3%. The “Population Tubulin-Different-Phenotype (%)” value [2, 13] was 15%, the “Total Cell Count” value [2, 13] was 126 and the “Population Apoptotic (%)” value [2, 14] was 42%. The “Population Fragmented Nuclei (%)” value [2, 14] was 19%, the “Population Membrane Permeable-Phenotype (%)” value [2, 14] was 8% and the “Population Mitochondria Different-Phenotype (%)” value [2, 14] was 23%. The “Population Mitotic Cells (%)” value [2, 14] was 57%, the “Population Pyknosed Nuclei (%)” value [2, 14] was 21% and the “Population Tubulin-Different-Phenotype (%)” value [2, 14] was 16%. The “Total Cell Count” value [2, 14] was 241, the “Population Apoptotic (%)” value [2, 15] was 44% and the “Population Fragmented Nuclei (%)” value [2, 15] was 14%. The “Population Healthy Nuclei (%)” value [2, 15] was 58%, the “Population Hoechst High Intensity Objects (%)” value [2, 15] was 2% and the “Population Membrane Permeable-Phenotype (%)” value [2, 15] was 25%. For the same compound, the “Population Mitochondria Different-Phenotype (%)” value [2, 15] was 32%, the “Population Mitotic Cells (%)” value [2, 15] was 55% and the “Population Normal (%)” value [2, 15] was 97%. For the same compound, the “Population Pyknosed Nuclei (%)” value [2, 15] was 26%, the “Population Tubulin-Different-Phenotype (%)” value [2, 15] was 22% and the “Total Cell Count” value [2, 15] was 60. The “Population Apoptotic (%)” value [2, 16] was 32%, the “Population Healthy Nuclei (%)” value [2, 16] was 88% and the “Population Hoechst High Intensity Objects (%)” value [2, 16] was 3%. For the same compound, the “Population Membrane Permeable-Phenotype (%)” value [2, 16] was 2%, the “Population Mitochondria Different-Phenotype (%)” value [2, 16] was 8% and the “Population Mitotic Cells (%)” value [2, 16] was 68%. The “Population Normal (%)” value [2, 16] was 96%, the “Population Pyknosed Nuclei (%)” value [2, 16] was 6% and the “Population Tubulin-Different-Phenotype (%)” value [2, 16] was 7%. The “Total Cell Count” value [2, 16] was 160, the “Population Apoptotic (%)” value [2, 17] was 33% and the “Population Fragmented Nuclei (%)” value [2, 17] was 4%. For the same compound, the “Population Healthy Nuclei (%)” value [2, 17] was 92%, the “Population Hoechst High Intensity Objects (%)” value [2, 17] was 4% and the “Population Membrane Permeable-Phenotype (%)” value [2, 17] was 3%. For the same compound, the “Population Mitochondria Different-Phenotype (%)” value [2, 17] was 10%, the “Population Mitotic Cells (%)” value [2, 17] was 66% and the “Population Normal (%)” value [2, 17] was 95%. For the same compound, the “Population Pyknosed Nuclei (%)” value [2, 17] was 3%, the “Population Tubulin-Different-Phenotype (%)” value [2, 17] was 14% and the “Total Cell Count” value [2, 17] was 122. For the same compound, the “Population Apoptotic (%)” value [2, 18] was 55%, the “Population Fragmented Nuclei (%)” value [2, 18] was 20% and the “Population Healthy Nuclei (%)” value [2, 18] was 56%. For the same compound, the “Population Hoechst High Intensity Objects (%)” value [2, 18] was 5%, the “Population Membrane Permeable-Phenotype (%)” value [2, 18] was 10% and the “Population Mitochondria Different-Phenotype (%)” value [2, 18] was 19%. For the same compound, the “Population Mitotic Cells (%)” value [2, 18] was 44%, the “Population Normal (%)” value [2, 18] was 94% and the “Population Pyknosed Nuclei (%)” value [2, 18] was 22%. For the same compound, the “Population Tubulin-Different-Phenotype (%)” value [2, 18] was 13%, the “Total Cell Count” value [2, 18] was 386 and the “Population Apoptotic (%)” value [2, 19] was 72%. For the same compound, the “Population Fragmented Nuclei (%)” value [2, 19] was 17%, the “Population Healthy Nuclei (%)” value [2, 19] was 69% and the “Population Hoechst High Intensity Objects (%)” value [2, 19] was 6%. The “Population Membrane Permeable-Phenotype (%)” value [2, 19] was 32%, the “Population Mitochondria Different-Phenotype (%)” value [2, 19] was 32% and the “Population Mitotic Cells (%)” value [2, 19] was 27%. The “Population Normal (%)” value [2, 19] was 93%, the “Population Pyknosed Nuclei (%)” value [2, 19] was 13% and the “Population Tubulin-Different-Phenotype (%)” value [2, 19] was 35%. For the same compound, the “Total Cell Count” value [2, 19] was 93, the “Growth Rate” value ([3]; 0 h, replicate number 2, timepoint 0 hours) was 0 and the “Growth Rate” value [3, 4] was 0. The “Growth Rate” value [3, 5] was 0, the “Growth Rate” value [3, 6] was 0 and the “Growth Rate” value [3, 7] was 0.
